The results in this text go back to PubChem BioAssay.

Active and inactive are the calls of the source.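 Rule for the calls: active = GFP response above 150% of the DMSO control; inconclusive = fewer than 70 events counted in any yeast strain; inactive = the rest.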

The nature of one assay: RPL19A-GFP modulators, yeast TOR pathway, confirmation, cell-based, S. cerevisiae, flow cytometry, cherry picks, mother/daughter gates (AID 2270). As to conditions: S. cerevisiae RPL19A-GFP strain, 3 h, measured here: daughter cell gate, at 10 µM, stronger effect = lower value, 100 = same GFP as DMSO wells. (In general: Flow cytometry measures light scatter and fluorescence of single cells or particles in a stream.)
`O=C1c2ccccc2-c2onc3ccc(Oc4ccccc4)c1c23` yielded a GFP response vs DMSO of 86.6%.

On to `CCOc1nnc(C)c2c(C)n(-c3cccc(OC)c3)nc12`, for which the GFP response vs DMSO came to 102%.

As for `O=C(C#Cc1ccccc1)c1cccc([N+](=O)[O-])c1`, the GFP response vs DMSO came to 95.9%.

For `COC(=O)c1ccc2nc(Nc3nc4c(F)cc(F)cc4s3)sc2c1`, the GFP response vs DMSO was determined as 97.3%.

For `O=C(C#Cc1cccc([N+](=O)[O-])c1)c1ccccc1`, the GFP response vs DMSO was 98%.

Compound `COC(=O)n1c(=S)oc2cc(Cl)ccc21` gave a GFP response vs DMSO of 93.9%.

As for `O=C(/C=C/c1ccc(Cl)c([N+](=O)[O-])c1)c1cccnc1`, the GFP response vs DMSO came out at 89.7%.

`COCCN1C(=O)/C(=C/c2ccc(N3CCCC3)cc2C)SC1=S`: the GFP response vs DMSO amounted to 99.1%.

`N=c1c(C(=O)NCc2ccco2)cc2c(=O)n3ccccc3nc2n1CCc1ccccc1` returned a GFP response vs DMSO of 96.4%.

With `COc1cccc2sc(Nc3nc(-c4ccccn4)cs3)nc12`, the GFP response vs DMSO amounted to 99.5%.

In turn, `Oc1ccc2ccccc2c1/C=N/Nc1nnc(-c2ncc[nH]2)c2ccccc12` displayed a GFP response vs DMSO of 91.9%.

As for `CN(C)c1ccc(/C=C/C(=O)c2cccc(Br)c2)cc1`, the GFP response vs DMSO turned out to be 105%.

In turn, `CN(c1ccccc1)c1ccc(/C=c2\s/c(=C(/C#N)C(=O)C(C)(C)C)n(Cc3ccco3)c2=O)cc1` displayed a GFP response vs DMSO of 118%.

On to `CS(=O)(=O)N1N=C(c2ccccc2)CC1c1ccc2c(c1)OCO2` (centres undefined), for which the GFP response vs DMSO worked out at 137%.

The compound `CCOC(=O)N1CCN(C(=O)CCc2ccc(S(=O)(=O)NCCc3ccccc3)cc2)CC1` came in with a GFP response vs DMSO of 100%.

For the compound `CC(C)(C)c1ccc(C(=O)CC(Sc2ccc(Cl)cc2)C(=O)O)cc1` (centres undefined), the GFP response vs DMSO was 97.1%.

`Cc1cc(C)c(C(=O)Cn2cnc3cc([N+](=O)[O-])ccc3c2=O)cc1C` had a GFP response vs DMSO of 101%.

Compound `CC(C)(C)C(=O)/C=c1\s/c(=C\c2ccc(-c3ccc([N+](=O)[O-])cc3)o2)c(=O)n1CC(=O)NC(N)=O` registered a GFP response vs DMSO of 101%.

The same assay, now with this note: S. cerevisiae RPL19A-GFP strain, 3 h, measured here: mother cell gate, at 10 µM, stronger effect = lower value, 100 = same GFP as DMSO wells.
`O=C1c2ccccc2-c2onc3ccc(Oc4ccccc4)c1c23` showed a GFP response vs DMSO of 85.9%.

Regarding `CCOc1nnc(C)c2c(C)n(-c3cccc(OC)c3)nc12`, the GFP response vs DMSO is 106%.

`O=C(C#Cc1ccccc1)c1cccc([N+](=O)[O-])c1` had a GFP response vs DMSO of 85.9%.

As to `COC(=O)c1ccc2nc(Nc3nc4c(F)cc(F)cc4s3)sc2c1`, the GFP response vs DMSO worked out at 98.3%.

In turn, `O=C(C#Cc1cccc([N+](=O)[O-])c1)c1ccccc1` had a GFP response vs DMSO of 88%.

Regarding `COC(=O)n1c(=S)oc2cc(Cl)ccc21`, the GFP response vs DMSO was 94.5%.

`O=C(/C=C/c1ccc(Cl)c([N+](=O)[O-])c1)c1cccnc1`: the GFP response vs DMSO was determined as 84.1%.

Turning to `COCCN1C(=O)/C(=C/c2ccc(N3CCCC3)cc2C)SC1=S`, the GFP response vs DMSO came to 100%.

`N=c1c(C(=O)NCc2ccco2)cc2c(=O)n3ccccc3nc2n1CCc1ccccc1` yielded a GFP response vs DMSO of 95.8%.

On to `COc1cccc2sc(Nc3nc(-c4ccccn4)cs3)nc12`, for which the GFP response vs DMSO came to 96.6%.

On to `Oc1ccc2ccccc2c1/C=N/Nc1nnc(-c2ncc[nH]2)c2ccccc12`, for which the GFP response vs DMSO came out at 108%.

On to `CN(C)c1ccc(/C=C/C(=O)c2cccc(Br)c2)cc1`, for which the GFP response vs DMSO is 104%.

As to `CN(c1ccccc1)c1ccc(/C=c2\s/c(=C(/C#N)C(=O)C(C)(C)C)n(Cc3ccco3)c2=O)cc1`, the GFP response vs DMSO is 116%.

Consider `CS(=O)(=O)N1N=C(c2ccccc2)CC1c1ccc2c(c1)OCO2` (centres undefined), for which the GFP response vs DMSO is 135%.

For `CCOC(=O)N1CCN(C(=O)CCc2ccc(S(=O)(=O)NCCc3ccccc3)cc2)CC1`, the GFP response vs DMSO was 97.8%.

`CC(C)(C)c1ccc(C(=O)CC(Sc2ccc(Cl)cc2)C(=O)O)cc1` (centres undefined) returned a GFP response vs DMSO of 100%.

Turning to `Cc1cc(C)c(C(=O)Cn2cnc3cc([N+](=O)[O-])ccc3c2=O)cc1C`, the GFP response vs DMSO stood at 99.8%.

The compound `CC(C)(C)C(=O)/C=c1\s/c(=C\c2ccc(-c3ccc([N+](=O)[O-])cc3)o2)c(=O)n1CC(=O)NC(N)=O` yielded a GFP response vs DMSO of 101%.

A short description of a further assay: LAP4-GFP expression modulators in yeast, confirmation, cell-based, cherry picks, flow cytometry, mother/daughter gates (AID 2271).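 Note: ratio of sample to DMSO plate mean so 100% equals DMSO level.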 The note with it: S. cerevisiae LAP4-GFP strain, 3 h, at 10 µM, stronger effect = higher value, 100 means same as DMSO control. In outline:
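System: GFP-fusion yeast strain; Incubation: compound exposure 3 h at 30 °C, end-over-end rotation; Measured by: GFP by flow cytometry; Read-out: median GFP fluorescence as percent of plate-mean DMSO wells; Medium: synthetic complete (SC) yeast growth medium; Compound: single test-compound dose, 10 µM final; Benchmarks: DMSO-only negative wells, rapamycin 400 ng/mL positive wells.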
As for `O=C1c2ccccc2-c2onc3ccc(Oc4ccccc4)c1c23`, the GFP response relative to DMSO is 147% (inactive).

For the compound `CCOc1nnc(C)c2c(C)n(-c3cccc(OC)c3)nc12`, the GFP response relative to DMSO is 98.7% (inactive).

Take `O=C(C#Cc1ccccc1)c1cccc([N+](=O)[O-])c1`: the GFP response relative to DMSO was 182% (active).

For the compound `COC(=O)c1ccc2nc(Nc3nc4c(F)cc(F)cc4s3)sc2c1`, the GFP response relative to DMSO is 91.2% (inactive).

On to `O=C(C#Cc1cccc([N+](=O)[O-])c1)c1ccccc1`, for which the GFP response relative to DMSO is 190% (active).

Take `COC(=O)n1c(=S)oc2cc(Cl)ccc21`: the GFP response relative to DMSO is 126% (inactive).

For `O=C(/C=C/c1ccc(Cl)c([N+](=O)[O-])c1)c1cccnc1`, the GFP response relative to DMSO was 207% (active).

Turning to `COCCN1C(=O)/C(=C/c2ccc(N3CCCC3)cc2C)SC1=S`, the GFP response relative to DMSO is 117% (inactive).

In the case of `N=c1c(C(=O)NCc2ccco2)cc2c(=O)n3ccccc3nc2n1CCc1ccccc1`, the GFP response relative to DMSO was 99.2% (inactive).

With `COc1cccc2sc(Nc3nc(-c4ccccn4)cs3)nc12`, the GFP response relative to DMSO was 254% (active).

Turning to `Oc1ccc2ccccc2c1/C=N/Nc1nnc(-c2ncc[nH]2)c2ccccc12`, the GFP response relative to DMSO was 123% (inactive).

Consider `CN(C)c1ccc(/C=C/C(=O)c2cccc(Br)c2)cc1`, for which the GFP response relative to DMSO was 99.5% (inactive).

As to `CN(c1ccccc1)c1ccc(/C=c2\s/c(=C(/C#N)C(=O)C(C)(C)C)n(Cc3ccco3)c2=O)cc1`, the GFP response relative to DMSO was 235% (active).

For the compound `CS(=O)(=O)N1N=C(c2ccccc2)CC1c1ccc2c(c1)OCO2` (centres undefined), the GFP response relative to DMSO is 449% (active).

`CCOC(=O)N1CCN(C(=O)CCc2ccc(S(=O)(=O)NCCc3ccccc3)cc2)CC1`: the GFP response relative to DMSO was 95.3% (inactive).

For `CC(C)(C)c1ccc(C(=O)CC(Sc2ccc(Cl)cc2)C(=O)O)cc1` (centres undefined), the GFP response relative to DMSO was 120% (inactive).

In the case of `Cc1cc(C)c(C(=O)Cn2cnc3cc([N+](=O)[O-])ccc3c2=O)cc1C`, the GFP response relative to DMSO was 89.4% (inactive).

`CC(C)(C)C(=O)/C=c1\s/c(=C\c2ccc(-c3ccc([N+](=O)[O-])cc3)o2)c(=O)n1CC(=O)NC(N)=O`: the GFP response relative to DMSO was 102% (inactive).
